We go through 24 compounds from ChEMBL document CHEMBL1152523, “3-Substituted phenylalanines as selective AMPA- and kainate receptor ligands” (Bioorg Med Chem, 2009).

The target in experiment [1] is T1, Glutamate receptor ionotropic, kainate 1 (Rattus norvegicus, UniProt P22756). Kind of experiment: Displacement of [3H]SYM2081 from rat recombinant iGluR5-1b expressed in baculovirus-infected insect Sf9 cells. A digest of the protocol: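 Recombinant rat iGluR5(Q)1b expressed in Sf9 insect cells via baculoviral infection; competition binding against [3H]-SYM 2081 radioligand. Values from three independent experiments, expressed as mean ± SEM.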
On the technique in general: In a radioligand displacement assay an active substance lowers the binding of a labelled ligand.

The species entered for a further experiment is Rattus norvegicus. As to the kind of experiment: Displacement of [3H]kainic acid from kainate receptor in rat cortical membrane. It counts as cell membranes. A digest of the protocol:
(§1)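 Native rat brain membranes prepared per Ransom and Stec. Competition binding with 5 nM [3H]AMPA or 5 nM [3H]KA. Three independent experiments, mean ± SEM.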

Experiment [2] addresses Glutamate NMDA receptor (Rattus norvegicus) (UniProt P35439+Q00959+Q00960+Q00961+Q62645+Q8VHN2+Q9R1M7). As to the kind of experiment: Displacement of [3H]CGP39653 from NMDA receptor in rat cortical membrane. It is filed as cell membranes. A digest of the protocol: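 Rat brain membranes prepared per Ransom and Stec. Binding at the NMDA site measured with 2 nM [3H]CGP 39653. Three independent experiments, mean ± SEM.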

The nature of experiment [3]: Displacement of [3H]AMPA from AMPA receptor in rat cortical membrane. It is filed as cell membranes. The procedure, abridged: as §1
The target of experiment [4] is Glutamate receptor ionotropic, kainate 2 (Rattus norvegicus) (UniProt P42260). Kind of experiment: Displacement of [3H]SYM2081 from rat recombinant iGluR6 expressed in baculovirus-infected insect Sf9 cells. A digest of the protocol:
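Recombinant rat iGluR6(V,C,R) expressed in baculovirus-infected Sf9 insect cells. Competition binding against [3H]-SYM 2081 radioligand. Three independent experiments, mean ± SEM.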

For experiment [5], the target named is T1, Glutamate receptor ionotropic, kainate 1. Kind of experiment: Displacement of [3H]S-glutamate from rat GluR5 S1S2 ligand binding core expressed in Escherichia coli (DE3).
Another experiment addresses Glutamate receptor 2 (Rattus norvegicus, UniProt P19491). As to the kind of experiment: Displacement of [3H]AMPA from wild type rat GluR2 S1S2 ligand binding core.

Active and inactive are the calls of the source. The calls are words filed in the database; no cut-off is given here.

Sequence of Glutamate receptor ionotropic, kainate 2 (Rattus norvegicus) (P42260 whole entry): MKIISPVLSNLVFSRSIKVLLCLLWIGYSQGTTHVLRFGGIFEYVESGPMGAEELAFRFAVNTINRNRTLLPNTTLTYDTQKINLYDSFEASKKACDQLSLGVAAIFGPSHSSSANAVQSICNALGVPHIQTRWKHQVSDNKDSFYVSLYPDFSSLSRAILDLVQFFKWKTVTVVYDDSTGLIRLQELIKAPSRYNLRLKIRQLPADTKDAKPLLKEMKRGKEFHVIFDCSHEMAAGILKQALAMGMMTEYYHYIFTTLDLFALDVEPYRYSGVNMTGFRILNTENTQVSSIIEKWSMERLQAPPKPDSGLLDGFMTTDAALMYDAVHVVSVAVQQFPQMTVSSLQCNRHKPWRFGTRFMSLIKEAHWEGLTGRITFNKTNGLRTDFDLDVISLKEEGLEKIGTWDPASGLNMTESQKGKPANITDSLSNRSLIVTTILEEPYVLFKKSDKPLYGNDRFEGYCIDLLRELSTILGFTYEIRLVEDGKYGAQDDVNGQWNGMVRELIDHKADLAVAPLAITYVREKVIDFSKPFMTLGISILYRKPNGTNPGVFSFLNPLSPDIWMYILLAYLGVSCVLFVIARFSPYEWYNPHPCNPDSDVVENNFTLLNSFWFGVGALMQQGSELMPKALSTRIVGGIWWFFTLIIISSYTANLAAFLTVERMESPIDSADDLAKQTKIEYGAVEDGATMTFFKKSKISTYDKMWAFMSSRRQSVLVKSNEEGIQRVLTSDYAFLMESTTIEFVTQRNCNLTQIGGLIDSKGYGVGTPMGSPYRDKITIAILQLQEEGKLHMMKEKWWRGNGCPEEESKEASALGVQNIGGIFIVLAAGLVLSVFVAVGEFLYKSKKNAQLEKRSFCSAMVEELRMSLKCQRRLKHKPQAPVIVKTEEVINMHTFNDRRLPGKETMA
T1 sequence (P22756 whole entry): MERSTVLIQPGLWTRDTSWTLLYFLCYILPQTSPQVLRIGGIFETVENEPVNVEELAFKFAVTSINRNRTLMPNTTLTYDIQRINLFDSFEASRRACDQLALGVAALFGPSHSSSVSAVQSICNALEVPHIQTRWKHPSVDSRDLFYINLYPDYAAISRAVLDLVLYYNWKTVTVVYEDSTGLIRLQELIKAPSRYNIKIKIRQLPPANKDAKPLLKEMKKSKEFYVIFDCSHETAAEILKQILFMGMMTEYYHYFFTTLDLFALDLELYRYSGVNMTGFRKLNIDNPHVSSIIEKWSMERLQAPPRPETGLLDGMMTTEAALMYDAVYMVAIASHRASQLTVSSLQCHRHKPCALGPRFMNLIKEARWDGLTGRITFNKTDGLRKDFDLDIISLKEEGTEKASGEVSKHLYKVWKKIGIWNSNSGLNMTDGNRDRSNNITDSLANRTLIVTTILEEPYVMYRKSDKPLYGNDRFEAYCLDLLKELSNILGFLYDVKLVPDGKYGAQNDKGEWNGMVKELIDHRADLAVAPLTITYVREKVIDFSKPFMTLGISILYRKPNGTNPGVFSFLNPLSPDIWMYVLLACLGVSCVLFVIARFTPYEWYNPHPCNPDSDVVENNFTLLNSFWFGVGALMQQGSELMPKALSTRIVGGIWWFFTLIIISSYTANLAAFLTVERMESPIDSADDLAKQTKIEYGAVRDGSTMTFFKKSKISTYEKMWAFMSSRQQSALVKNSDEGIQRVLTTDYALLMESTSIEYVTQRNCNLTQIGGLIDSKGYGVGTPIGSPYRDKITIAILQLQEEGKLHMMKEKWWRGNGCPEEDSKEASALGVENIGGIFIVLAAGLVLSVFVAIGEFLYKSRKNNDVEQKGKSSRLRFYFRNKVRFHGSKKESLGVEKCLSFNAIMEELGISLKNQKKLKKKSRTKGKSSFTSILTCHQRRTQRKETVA
Sequence of Glutamate receptor 2 (P19491 whole entry): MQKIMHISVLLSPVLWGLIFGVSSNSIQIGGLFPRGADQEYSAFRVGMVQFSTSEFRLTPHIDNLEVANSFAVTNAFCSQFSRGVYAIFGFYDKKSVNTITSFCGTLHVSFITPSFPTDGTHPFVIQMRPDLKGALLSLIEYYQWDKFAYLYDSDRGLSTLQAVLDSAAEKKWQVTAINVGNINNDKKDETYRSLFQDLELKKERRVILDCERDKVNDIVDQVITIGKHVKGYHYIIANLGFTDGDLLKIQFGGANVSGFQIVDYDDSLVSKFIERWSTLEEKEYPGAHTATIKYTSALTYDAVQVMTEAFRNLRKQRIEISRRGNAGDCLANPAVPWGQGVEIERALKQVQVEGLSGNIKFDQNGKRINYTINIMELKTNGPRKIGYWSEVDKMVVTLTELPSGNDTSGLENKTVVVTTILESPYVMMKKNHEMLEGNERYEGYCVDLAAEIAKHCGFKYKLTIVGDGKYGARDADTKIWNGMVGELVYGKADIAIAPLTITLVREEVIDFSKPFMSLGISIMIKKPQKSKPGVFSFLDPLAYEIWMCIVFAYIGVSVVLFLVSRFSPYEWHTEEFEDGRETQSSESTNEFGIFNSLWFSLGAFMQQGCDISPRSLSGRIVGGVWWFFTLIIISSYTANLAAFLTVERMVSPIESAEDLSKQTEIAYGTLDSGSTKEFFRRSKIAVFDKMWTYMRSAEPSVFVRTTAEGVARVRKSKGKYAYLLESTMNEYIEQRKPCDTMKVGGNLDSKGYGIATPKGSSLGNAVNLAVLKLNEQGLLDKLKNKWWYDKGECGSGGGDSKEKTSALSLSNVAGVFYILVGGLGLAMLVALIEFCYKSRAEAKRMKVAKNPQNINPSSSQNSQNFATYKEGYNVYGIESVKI

In the case of `NC(Cc1cc(Cl)c(Cl)c(-c2cccc(O)c2)c1)C(=O)O` (racemic), in experiment [1], the Ki – broadly, the dissociation constant of the complex between target and ligand, obtained from inhibition or displacement – is greater than 100 µM. Besides, the outcome (in the experiment listed under Rattus norvegicus; in experiment [2]; in experiment [4]) was inactive. In addition, in experiment [3], the IC50 (as a rule, the point on the concentration scale where inhibition reaches its midpoint) came out at 4.6 µM.
With `NC(Cc1cccc(-c2cccc(C(=O)O)c2)c1)C(=O)O` (racemic), the Ki in experiment [1] was determined as 7.9 µM. Also, the outcome (in the experiment listed under Rattus norvegicus; in experiment [2]; in experiment [4]) was inactive. Moreover, the IC50 in experiment [3] is greater than 100 µM.
In the case of `NC(Cc1cc(Cl)c(Cl)c(-c2cccc(-c3nnn[nH]3)c2)c1)C(=O)O` (racemic), the Ki in experiment [1] was no less than 100 µM. Further, the result (in the experiment filed under Rattus norvegicus; in experiment [2]; in experiment [4]) was inactive. Further, in experiment [3], the IC50 was greater than 100 µM.
Regarding `NC(Cc1cc(Cl)c(Cl)c(-c2ccccc2C(=O)O)c1)C(=O)O` (racemic), in experiment [1], the Ki is greater than 100 µM. Further, the result (in the experiment filed under Rattus norvegicus; in experiment [2]; in experiment [4]) was inactive. In experiment [3], the IC50 is greater than 100 µM.
In the case of `NC(Cc1cc(Cl)c(Cl)c(-c2ccc(C(=O)O)cc2)c1)C(=O)O` (racemic), in experiment [1], the Ki was greater than 100 µM. Moreover, the result (in the experiment filed under Rattus norvegicus; in experiment [2]; in experiment [4]) was inactive. Moreover, the 50% inhibitory concentration (IC50) in experiment [3] was 42 µM.
Take `NC(Cc1cc(Cl)c(Cl)c(-c2ccc(-c3nnn[nH]3)cc2)c1)C(=O)O` (racemic): in experiment [1], the Ki is greater than 100 µM. Moreover, the outcome (in the experiment listed under Rattus norvegicus; in experiment [2]; in experiment [4]) was inactive. Also, the IC50 in experiment [3] is greater than 100 µM.
Consider `NC(Cc1cc(Cl)c(Cl)c(-c2ccccc2-c2nnn[nH]2)c1)C(=O)O` (racemic), for which, in experiment [1], the Ki is greater than 100 µM. Further, the outcome (in the experiment filed under Rattus norvegicus; in experiment [2]; in experiment [4]) was inactive. This compound displayed an IC50 in experiment [3] greater than 100 µM.
As for `NC(Cc1cccc(-c2ccc(CC(=O)O)cc2)c1)C(=O)O` (stereo not drawn), the Ki in experiment [1] was greater than 100 µM. The outcome (in the experiment filed under Rattus norvegicus; in experiment [2]; in experiment [4]) was inactive. This compound returned an IC50 in experiment [3] greater than 100 µM.
On to `NC(Cc1cc(Cl)c(Cl)c(-c2ccc(O)cc2)c1)C(=O)O` (racemic), for which the Ki in experiment [1] was greater than 100 µM. The result (in the experiment filed under Rattus norvegicus; in experiment [2]; in experiment [4]) was inactive. Moreover, the IC50 in experiment [3] came out at 33 µM.
`NC(Cc1cc(Cl)c(Cl)c(-c2cccc(C(=O)O)c2)c1)C(=O)O` (racemic): the Ki in experiment [1] is 2.8 µM. Besides, the outcome (in the experiment listed under Rattus norvegicus; in experiment [2]; in experiment [4]) was inactive. For the same compound, the IC50 in experiment [3] was greater than 100 µM.
As for `NC(Cc1cccc(Cc2ccc(C(=O)O)cc2)c1)C(=O)O` (racemic), the Ki in experiment [1] is no less than 100 µM. Further, the result (in the experiment listed under Rattus norvegicus; in experiment [2]; in experiment [4]) was inactive. Moreover, the IC50 in experiment [3] is greater than 100 µM.
Turning to `CC(C)(C)c1onc(OCP(=O)(O)O)c1C[C@H](N)C(=O)O`, the Ki in experiment [1] turned out to be 2.9 µM. Besides, the outcome (in the experiment filed under Rattus norvegicus; in experiment [2]; in experiment [4]) was inactive. This compound registered an IC50 in experiment [3] of 16 µM.
Turning to `NC(Cc1cc(Cl)c(Cl)c(-c2ccc(C(=O)O)s2)c1)C(=O)O` (racemic), in experiment [1], the Ki is no less than 100 µM. Besides, the outcome (in the experiment listed under Rattus norvegicus; in experiment [2]; in experiment [4]) was inactive. Further, the half-maximal inhibitory concentration (IC50) in experiment [3] is 61 µM.
For `NC(Cc1cccc(-c2ccc(C(=O)O)cc2)c1)C(=O)O` (racemic), in experiment [1], the inhibitory constant (Ki) is greater than 100 µM. Besides, the result (in the experiment listed under Rattus norvegicus; in experiment [2]; in experiment [4]) was inactive. Also, in experiment [3], the IC50 worked out at 41 µM.
On to `NC(Cc1cc(Cl)c(Cl)c(-c2ccccc2O)c1)C(=O)O` (racemic), for which the Ki in experiment [1] is greater than 100 µM. In addition, the outcome (in the experiment filed under Rattus norvegicus; in experiment [2]; in experiment [4]) was inactive. Also, the IC50 in experiment [3] was determined as 85 µM.
On to `NC(Cc1cc(Cl)c(Cl)c(-c2ccc([N+](=O)[O-])cc2)c1)C(=O)O` (racemic), for which the Ki in experiment [1] was greater than 100 µM. Besides, the result (in the experiment listed under Rattus norvegicus; in experiment [2]; in experiment [4]) was inactive. Moreover, the IC50 in experiment [3] is greater than 100 µM.
In the case of `NC(Cc1cc(Cl)c(Cl)c(-c2cccc([N+](=O)[O-])c2)c1)C(=O)O` (racemic), in experiment [1], the Ki is greater than 100 µM. Further, the result (in the experiment listed under Rattus norvegicus; in experiment [2]; in experiment [4]) was inactive. This compound registered an IC50 in experiment [3] greater than 100 µM.
Turning to `NC(Cc1cccc(Cc2cccc(C(=O)O)c2)c1)C(=O)O` (racemic), in experiment [1], the Ki is 50 µM. Moreover, the outcome (in the experiment listed under Rattus norvegicus; in experiment [2]; in experiment [4]) was inactive. For the same compound, the IC50 in experiment [3] was greater than 100 µM.
With `N[C@H](Cc1cccc(-c2cccc(C(=O)O)c2)c1)C(=O)O`, the Ki in experiment [1] is greater than 1000 µM. Besides, the outcome (in the experiment listed under Rattus norvegicus; in experiment [2]; in experiment [4]) was inactive.
On to `N[C@@H](Cc1cccc(-c2cccc(C(=O)O)c2)c1)C(=O)O`, for which the Ki in experiment [1] amounted to 4.08 µM. The result (in the experiment listed under Rattus norvegicus; in experiment [2]; in experiment [4]) was inactive.
For `NC(Cc1cccc(Cc2ccccc2C(=O)O)c1)C(=O)O` (racemic), the Ki in experiment [1] is no less than 100 µM. Also, the outcome (in the experiment filed under Rattus norvegicus; in experiment [2]; in experiment [4]) was inactive. Moreover, the IC50 in experiment [3] is greater than 100 µM.
As to `NC(Cc1cccc(-c2cccc(CC(=O)O)c2)c1)C(=O)O` (racemic), the Ki in experiment [1] is no less than 100 µM. In addition, the result (in the experiment filed under Rattus norvegicus; in experiment [2]; in experiment [4]) was inactive. In experiment [3], this compound had an IC50 greater than 100 µM.
`N[C@@H](Cn1ccc(=O)n(Cc2ccccc2C(=O)O)c1=O)C(=O)O`: the Kd (commonly the constant that tells how readily two partners part at equilibrium) in experiment [5] turned out to be 3.94 µM; on Glutamate receptor 2, 146 µM. In addition, the result (in the experiment filed under Rattus norvegicus; in experiment [2]; in experiment [4]) was inactive.
As to `NC(Cc1cccc(-c2ccccc2C(=O)O)c1)C(=O)O` (racemic), in experiment [1], the Ki is greater than 100 µM. The outcome (in the experiment listed under Rattus norvegicus; in experiment [2]; in experiment [4]) was inactive. The IC50 in experiment [3] is greater than 100 µM.
